The target of test [1] is T1, Acetylcholinesterase (Homo sapiens, UniProt P22303). Description: Mixed type inhibition of human erythrocyte AChE assessed as decrease in Vmax at 3.3 to 9.9 nM using varying level of acetylthiocholine iodide as substrate by Lineweaver-Burk plot analysis. The format is tissue-based. To be noted: dose 3.3-9.9 nM. In outline:
(§1)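 hAChE from human erythrocytes, washed in saline and lysed in 0.1 M Na₃PO₄ pH 7.4 with 0.5% Triton-X, then diluted. Ellman set-up (30 min room-temperature preincubation, then 37 °C with DTNB 1.2 mM) using substrate 0.25, 0.5, 1 and 2 mM and inhibitor 3.3 and 9.9 nM. Vmax and Km by nonlinear regression of substrate–velocity curves; Lineweaver–Burk by linear regression.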

Test [2] has as its target T2, Cholinesterase (Homo sapiens, UniProt P06276). The experiment in a line: Inhibition of human serum BuChe using butyrylthiocholine iodide as substrate incubated for 25 mins by DTNB reagent based Ellman's method. Type of test: cell-free. Put shortly:
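Compound (Tween 80/EtOH stock, final dilutions in pH 8.0 phosphate buffer) preincubated with enzyme 30 min at room temperature, then substrate 0.5 mM plus DTNB, 25 min, 37 °C; yellow anion read spectrophotometrically. Triplicate, three occasions; IC50 from % activity vs log concentration.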
A general note: In Ellman's method for cholinesterases, released thiocholine reacts with DTNB.

Test [3] addresses T1, Acetylcholinesterase. Description: Mixed type inhibition of human erythrocyte AChE assessed as increase in Km at 3.3 to 9.9 nM using varying level of acetylthiocholine iodide as substrate by Lineweaver-Burk plot analysis. Type of test: tissue-based. The conditions noted are these: dose 3.3-9.9 nM. In outline:
as §1

The target in test [4] is T2, Cholinesterase. Description: Mixed type inhibition of human serum BuChe assessed as decrease in Vmax at 89 to 267 nM using varying level of butyrylthiocholine iodide as substrate by Lineweaver-Burk plot analysis. To be noted: dose 89-267 nM. The format is cell-free. Put shortly:
(§2)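 hBChE from human plasma diluted 1:125 in 0.1 M Na₃PO₄ pH 7.4. Ellman set-up (30 min room-temperature preincubation, then 37 °C with DTNB 1.2 mM) with substrate 0.25, 0.5, 1 and 2 mM and inhibitor 89 and 267 nM. Vmax and Km from nonlinear regression of substrate–velocity curves; Lineweaver–Burk plots by linear regression.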

Test [5] addresses T1, Acetylcholinesterase. Description: Inhibition of human erythrocyte AChE using acetylthiocholine iodide as substrate incubated for 25 mins by DTNB reagent based Ellman's method. The format is tissue-based.
For test [6], the target named is T2, Cholinesterase. The experiment in a line: Mixed type inhibition of human serum BuChe assessed as increase in Km at 89 to 267 nM using varying level of butyrylthiocholine iodide as substrate by Lineweaver-Burk plot analysis. Type of test: cell-free. The conditions noted are these: dose 89-267 nM. In outline: as §2

Active and inactive are the calls of the source. No cut-off for these calls is given here.

T2 sequence (P06276 whole entry): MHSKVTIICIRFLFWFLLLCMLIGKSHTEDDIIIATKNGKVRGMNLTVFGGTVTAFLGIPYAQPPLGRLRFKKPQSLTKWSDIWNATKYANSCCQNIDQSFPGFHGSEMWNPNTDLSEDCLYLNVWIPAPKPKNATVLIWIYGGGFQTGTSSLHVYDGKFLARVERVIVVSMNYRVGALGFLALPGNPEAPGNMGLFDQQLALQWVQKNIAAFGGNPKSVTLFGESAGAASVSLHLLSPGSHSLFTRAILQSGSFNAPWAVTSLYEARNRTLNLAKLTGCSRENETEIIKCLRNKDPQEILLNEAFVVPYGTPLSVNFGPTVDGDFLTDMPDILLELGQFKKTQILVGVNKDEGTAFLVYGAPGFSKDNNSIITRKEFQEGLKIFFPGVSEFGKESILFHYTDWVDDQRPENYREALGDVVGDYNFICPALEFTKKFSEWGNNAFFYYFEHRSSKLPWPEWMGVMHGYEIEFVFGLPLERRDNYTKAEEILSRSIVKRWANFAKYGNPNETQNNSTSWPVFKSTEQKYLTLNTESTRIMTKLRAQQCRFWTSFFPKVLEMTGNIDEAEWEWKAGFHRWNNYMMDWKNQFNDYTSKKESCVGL
T1 sequence (P22303 whole entry): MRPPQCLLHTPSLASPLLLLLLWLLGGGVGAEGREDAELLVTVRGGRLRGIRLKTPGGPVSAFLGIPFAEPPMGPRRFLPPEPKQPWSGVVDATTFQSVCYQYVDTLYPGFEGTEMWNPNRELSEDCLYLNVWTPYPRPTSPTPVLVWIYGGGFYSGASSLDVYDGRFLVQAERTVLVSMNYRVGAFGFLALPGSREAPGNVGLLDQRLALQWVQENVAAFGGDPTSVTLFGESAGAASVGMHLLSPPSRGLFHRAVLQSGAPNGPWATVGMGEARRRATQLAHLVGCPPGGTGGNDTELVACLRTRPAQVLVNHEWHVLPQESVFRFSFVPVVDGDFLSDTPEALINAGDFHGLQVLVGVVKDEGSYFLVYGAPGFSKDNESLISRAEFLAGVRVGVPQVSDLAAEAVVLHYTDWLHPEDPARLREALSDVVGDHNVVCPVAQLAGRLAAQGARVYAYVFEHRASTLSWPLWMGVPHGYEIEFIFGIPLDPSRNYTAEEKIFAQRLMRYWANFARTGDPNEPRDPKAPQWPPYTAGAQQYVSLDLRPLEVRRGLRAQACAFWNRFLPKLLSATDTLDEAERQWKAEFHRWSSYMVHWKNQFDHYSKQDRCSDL

The IC50 is the concentration needed to halve the response being measured. With `COc1ccc2c3c1O[C@H]1C[C@@H](O)C=C[C@@]31CCN(CCCCc1cn(CCCC(=O)NCCc3c[nH]c4ccccc34)nn1)C2`, the inhibition entry on Acetylcholinesterase [1], at Acetylcholinesterase [3], at Cholinesterase [4] and on Cholinesterase [6] was “Active” throughout. The IC50 against Cholinesterase [2] was determined as 209 nM; against Acetylcholinesterase [5], 120 nM.

With `COc1ccc2[nH]cc(CCNC(=O)Cn3cc(CN4CC[C@@]56C=C[C@H](O)C[C@@H]5Oc5c(OC)ccc(c56)C4)nn3)c2c1`, the values for the IC50 against Cholinesterase [2] and on Acetylcholinesterase [5] were 8840 nM and 5410 nM, respectively.

`COc1ccc2[nH]c(CCNC(=O)CCCn3cc(CCCCN4CCc5cc(OC)c(OC)cc5C4CCCN4C(=O)c5ccccc5C4=O)nn3)cc2c1` (stereo unspecified): the IC50 against Cholinesterase [2] was found to be 4600 nM; against Acetylcholinesterase [5] it was 159000 nM.

As for `COc1ccc2[nH]cc(CCNC(=O)Cn3cc(CCCCN4CC[C@@]56C=C[C@H](O)C[C@@H]5Oc5c(OC)ccc(c56)C4)nn3)c2c1`, the IC50 against Cholinesterase [2] was determined as 554 nM; on Acetylcholinesterase [5], 23 nM.

With `COc1ccc2[nH]cc(CCNC(=O)Cn3cc(CN4CCc5cc(OC)c(OC)cc5C4CCCN4C(=O)c5ccccc5C4=O)nn3)c2c1` (stereo unspecified), the IC50 on Cholinesterase [2] was determined as 26200 nM; at Acetylcholinesterase [5], 39900 nM.

Regarding `COc1ccc2[nH]cc(CCNC(=O)Cn3cc(CCCCN(C)CCCC4c5cc(OC)c(OC)cc5CCN4C)nn3)c2c1` (stereo unspecified), the half-inhibitory concentration (IC50) against Cholinesterase [2] was determined as 1600 nM; on Acetylcholinesterase [5], 2200 nM.

`COc1ccc2c3c1O[C@H]1C[C@@H](O)C=C[C@@]31CCN(CCCCc1cn(CC(=O)NCCc3c[nH]c4ccccc34)nn1)C2`: the results for the IC50 on Cholinesterase [2] and against Acetylcholinesterase [5] were 907 nM and 138 nM, respectively.

For `COc1ccc2[nH]cc(CCNC(=O)CCCCn3cc(CN4CC[C@@]56C=C[C@H](O)C[C@@H]5Oc5c(OC)ccc(c56)C4)nn3)c2c1`, the IC50 was 2020 nM at Cholinesterase [2] and 1000 nM against Acetylcholinesterase [5].

Consider `COc1ccc2[nH]c(CCNC(=O)Cn3cc(CCCCN4CCc5cc(OC)c(OC)cc5C4CCCN4C(=O)c5ccccc5C4=O)nn3)cc2c1` (stereo unspecified), for which the IC50 amounted to 57200 nM against Cholinesterase [2] and 174000 nM on Acetylcholinesterase [5].

Turning to `COc1ccc2[nH]cc(CCNC(=O)CCCCn3cc(CCCCN4CC[C@@]56C=C[C@H](O)C[C@@H]5Oc5c(OC)ccc(c56)C4)nn3)c2c1`, the IC50 came to 963 nM against Cholinesterase [2] and 18 nM on Acetylcholinesterase [5].

With `COc1ccc2c3c1O[C@H]1C[C@@H](O)C=C[C@@]31CCN(CCCCc1cn(CCCCC(=O)NCCc3c[nH]c4ccccc34)nn1)C2`, the IC50 at Cholinesterase [2] was 1290 nM; against Acetylcholinesterase [5], 31 nM.

The record behind these values is ChEMBL document CHEMBL4837234, “"Clicking" fragment leads to novel dual-binding cholinesterase inhibitors” (Bioorg Med Chem, 2021).
